Legend:
Conditions in all cases: stereoisomer not certain
[1] = target: T1, UniProt Q8VGC6
T1 sequence (whole entry): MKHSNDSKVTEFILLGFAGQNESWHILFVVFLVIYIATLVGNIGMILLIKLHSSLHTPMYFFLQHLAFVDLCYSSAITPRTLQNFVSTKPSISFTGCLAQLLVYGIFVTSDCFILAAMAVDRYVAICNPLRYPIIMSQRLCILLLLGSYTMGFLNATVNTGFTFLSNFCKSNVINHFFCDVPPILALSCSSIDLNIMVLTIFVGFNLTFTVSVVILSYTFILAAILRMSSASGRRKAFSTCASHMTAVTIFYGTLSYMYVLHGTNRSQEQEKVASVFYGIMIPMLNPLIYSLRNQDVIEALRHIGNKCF
Outline: (§1)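 Transient luciferase assays in mammalian cell lines were common, though methods varied by source. The values come from published papers and their supplementary material, with extra details from the original authors when needed. Responsive refers to a measured signal the original authors judged statistically different from baseline, and non-responsive (inactive) to the remainder.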

[2] = target: T2, UniProt Q8VGD7
T2 sequence (whole entry): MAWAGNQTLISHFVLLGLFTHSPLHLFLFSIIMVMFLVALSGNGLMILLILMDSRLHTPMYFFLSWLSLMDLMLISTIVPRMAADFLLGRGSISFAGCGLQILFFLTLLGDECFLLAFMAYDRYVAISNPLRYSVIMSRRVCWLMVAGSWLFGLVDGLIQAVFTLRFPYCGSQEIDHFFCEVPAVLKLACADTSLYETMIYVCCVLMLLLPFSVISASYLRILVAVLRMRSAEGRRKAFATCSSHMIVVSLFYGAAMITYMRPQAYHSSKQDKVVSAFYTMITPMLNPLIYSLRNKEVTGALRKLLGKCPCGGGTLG
Outline: as §1

[3] = target: T3, UniProt Q8VGH1
T3 sequence (whole entry): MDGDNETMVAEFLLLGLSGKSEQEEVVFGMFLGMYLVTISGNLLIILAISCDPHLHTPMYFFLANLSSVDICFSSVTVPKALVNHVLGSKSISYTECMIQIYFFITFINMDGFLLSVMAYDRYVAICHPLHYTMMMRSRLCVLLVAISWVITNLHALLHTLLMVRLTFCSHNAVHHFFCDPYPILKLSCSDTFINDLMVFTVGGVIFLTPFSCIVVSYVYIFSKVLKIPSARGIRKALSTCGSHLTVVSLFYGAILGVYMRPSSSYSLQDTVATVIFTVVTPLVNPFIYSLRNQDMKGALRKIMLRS
Outline: as §1

[4] = target: T4, UniProt Q8VGJ1
T4 sequence (whole entry): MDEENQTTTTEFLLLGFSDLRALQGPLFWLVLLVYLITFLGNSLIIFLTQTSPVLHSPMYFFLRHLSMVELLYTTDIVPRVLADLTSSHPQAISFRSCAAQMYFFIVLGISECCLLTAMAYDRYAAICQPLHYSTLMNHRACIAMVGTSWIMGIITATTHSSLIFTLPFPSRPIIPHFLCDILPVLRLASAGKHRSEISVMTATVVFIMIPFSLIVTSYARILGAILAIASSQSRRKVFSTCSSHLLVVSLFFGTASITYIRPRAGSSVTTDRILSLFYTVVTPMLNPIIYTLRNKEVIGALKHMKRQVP
Outline: as §1

[5] = target: T5, UniProt Q8VGJ3
T5 sequence (whole entry): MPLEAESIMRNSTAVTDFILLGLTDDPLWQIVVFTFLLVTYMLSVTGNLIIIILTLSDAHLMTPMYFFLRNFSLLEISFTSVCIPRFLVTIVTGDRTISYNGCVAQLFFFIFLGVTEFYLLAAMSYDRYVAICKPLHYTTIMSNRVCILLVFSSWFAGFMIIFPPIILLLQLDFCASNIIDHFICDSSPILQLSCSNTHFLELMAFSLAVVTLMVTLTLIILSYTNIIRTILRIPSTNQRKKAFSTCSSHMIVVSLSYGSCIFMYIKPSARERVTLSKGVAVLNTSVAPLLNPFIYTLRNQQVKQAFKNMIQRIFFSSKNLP
Outline: as §1

[6] = target: T6, UniProt Q8VGJ5
T6 sequence (whole entry): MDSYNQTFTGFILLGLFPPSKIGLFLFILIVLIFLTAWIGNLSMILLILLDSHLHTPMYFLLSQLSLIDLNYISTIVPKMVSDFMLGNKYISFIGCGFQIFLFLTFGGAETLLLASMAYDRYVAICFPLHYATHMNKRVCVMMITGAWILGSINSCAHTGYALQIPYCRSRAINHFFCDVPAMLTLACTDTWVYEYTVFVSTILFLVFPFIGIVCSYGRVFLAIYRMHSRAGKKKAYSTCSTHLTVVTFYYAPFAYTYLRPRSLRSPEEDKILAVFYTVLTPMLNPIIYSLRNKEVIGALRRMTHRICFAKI
Outline: as §1

[7] = target: T7, UniProt Q8VGL0
T7 sequence (whole entry): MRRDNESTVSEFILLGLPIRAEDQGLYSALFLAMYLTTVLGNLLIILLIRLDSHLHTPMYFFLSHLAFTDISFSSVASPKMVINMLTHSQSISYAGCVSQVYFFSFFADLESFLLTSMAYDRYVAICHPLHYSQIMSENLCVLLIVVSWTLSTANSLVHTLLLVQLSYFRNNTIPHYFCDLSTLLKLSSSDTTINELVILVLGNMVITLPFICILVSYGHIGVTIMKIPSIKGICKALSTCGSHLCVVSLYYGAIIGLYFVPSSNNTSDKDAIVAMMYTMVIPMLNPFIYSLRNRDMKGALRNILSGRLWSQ
Outline: as §1

[8] = target: T8, UniProt Q8VGL7
T8 sequence (whole entry): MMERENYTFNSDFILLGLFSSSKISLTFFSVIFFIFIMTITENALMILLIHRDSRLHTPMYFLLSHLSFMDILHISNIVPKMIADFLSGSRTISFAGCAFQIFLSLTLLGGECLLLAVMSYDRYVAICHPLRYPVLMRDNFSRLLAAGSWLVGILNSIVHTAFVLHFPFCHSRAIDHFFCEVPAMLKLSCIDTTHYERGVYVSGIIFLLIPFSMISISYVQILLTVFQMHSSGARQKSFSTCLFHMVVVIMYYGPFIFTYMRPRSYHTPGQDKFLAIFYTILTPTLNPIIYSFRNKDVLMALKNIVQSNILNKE
Outline: as §1

[9] = target: T9, UniProt Q8VGM2
T9 sequence (whole entry): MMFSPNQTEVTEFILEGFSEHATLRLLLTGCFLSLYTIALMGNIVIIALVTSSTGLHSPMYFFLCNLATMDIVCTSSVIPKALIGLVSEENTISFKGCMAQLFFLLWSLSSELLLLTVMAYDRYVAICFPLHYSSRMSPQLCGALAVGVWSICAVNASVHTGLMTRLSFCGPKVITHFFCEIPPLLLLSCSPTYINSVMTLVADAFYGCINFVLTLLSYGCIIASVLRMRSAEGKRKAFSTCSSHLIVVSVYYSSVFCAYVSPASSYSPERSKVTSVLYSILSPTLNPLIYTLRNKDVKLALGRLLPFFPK
Outline: as §1

[10] = target: T10, UniProt Q8VGP6
T10 sequence (whole entry): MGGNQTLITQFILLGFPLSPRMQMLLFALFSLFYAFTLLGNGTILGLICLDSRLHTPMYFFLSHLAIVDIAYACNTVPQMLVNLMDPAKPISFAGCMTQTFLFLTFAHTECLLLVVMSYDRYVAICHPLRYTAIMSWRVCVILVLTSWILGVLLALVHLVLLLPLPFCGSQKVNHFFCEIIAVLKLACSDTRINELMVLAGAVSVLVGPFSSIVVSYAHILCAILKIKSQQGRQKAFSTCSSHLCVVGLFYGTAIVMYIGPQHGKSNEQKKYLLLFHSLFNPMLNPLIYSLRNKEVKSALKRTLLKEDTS
Outline: as §1

[11] = target: T11, UniProt Q8VGQ3
T11 sequence (whole entry): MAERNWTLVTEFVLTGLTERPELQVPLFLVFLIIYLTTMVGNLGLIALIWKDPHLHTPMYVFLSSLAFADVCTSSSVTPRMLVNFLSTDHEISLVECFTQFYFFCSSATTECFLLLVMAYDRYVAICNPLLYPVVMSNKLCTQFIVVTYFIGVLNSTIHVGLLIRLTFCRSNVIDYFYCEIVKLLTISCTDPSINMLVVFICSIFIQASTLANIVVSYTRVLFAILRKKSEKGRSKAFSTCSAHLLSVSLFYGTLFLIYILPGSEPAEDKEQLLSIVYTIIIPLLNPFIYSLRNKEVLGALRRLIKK
Outline: as §1

[12] = target: T12, UniProt Q8VGT4
T12 sequence (whole entry): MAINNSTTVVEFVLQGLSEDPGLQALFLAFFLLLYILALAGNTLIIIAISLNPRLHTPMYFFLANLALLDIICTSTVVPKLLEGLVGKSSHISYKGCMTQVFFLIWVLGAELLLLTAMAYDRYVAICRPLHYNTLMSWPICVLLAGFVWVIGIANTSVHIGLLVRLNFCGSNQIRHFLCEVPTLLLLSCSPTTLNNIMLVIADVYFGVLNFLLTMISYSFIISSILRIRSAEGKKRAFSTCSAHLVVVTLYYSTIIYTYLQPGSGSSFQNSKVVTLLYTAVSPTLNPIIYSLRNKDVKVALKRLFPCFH
Outline: as §1

[13] = target: T13, UniProt Q8VGU3
T13 sequence (whole entry): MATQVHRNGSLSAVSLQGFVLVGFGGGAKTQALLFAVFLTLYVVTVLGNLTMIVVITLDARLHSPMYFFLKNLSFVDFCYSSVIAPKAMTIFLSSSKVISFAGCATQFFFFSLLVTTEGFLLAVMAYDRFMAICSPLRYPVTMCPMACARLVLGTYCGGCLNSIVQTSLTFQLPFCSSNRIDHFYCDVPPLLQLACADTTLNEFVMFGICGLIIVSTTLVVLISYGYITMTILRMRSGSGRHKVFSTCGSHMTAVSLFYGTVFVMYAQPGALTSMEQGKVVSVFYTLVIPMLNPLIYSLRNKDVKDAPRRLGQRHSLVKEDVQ
Outline: as §1

[14] = target: T14, UniProt Q8VGV1
T14 sequence (whole entry): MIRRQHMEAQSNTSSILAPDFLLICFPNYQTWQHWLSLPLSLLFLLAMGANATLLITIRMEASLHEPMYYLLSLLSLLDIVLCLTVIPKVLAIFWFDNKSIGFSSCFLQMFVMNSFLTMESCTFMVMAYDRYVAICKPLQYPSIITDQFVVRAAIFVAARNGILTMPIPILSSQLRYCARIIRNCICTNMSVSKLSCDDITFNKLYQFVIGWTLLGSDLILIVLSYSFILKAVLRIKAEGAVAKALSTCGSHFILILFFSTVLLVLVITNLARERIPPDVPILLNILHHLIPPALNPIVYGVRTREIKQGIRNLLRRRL
Outline: as §1

[15] = target: T15, UniProt Q8VGV7
T15 sequence (whole entry): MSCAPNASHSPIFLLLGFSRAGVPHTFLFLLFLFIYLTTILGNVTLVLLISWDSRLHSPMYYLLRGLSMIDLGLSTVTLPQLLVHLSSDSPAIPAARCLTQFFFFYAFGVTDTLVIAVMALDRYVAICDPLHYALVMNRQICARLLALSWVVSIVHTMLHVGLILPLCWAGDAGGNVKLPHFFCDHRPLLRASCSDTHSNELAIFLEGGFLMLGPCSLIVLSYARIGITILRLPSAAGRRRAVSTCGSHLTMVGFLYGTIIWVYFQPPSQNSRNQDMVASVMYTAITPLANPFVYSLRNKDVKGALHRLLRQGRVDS
Outline: as §1

[16] = target: T16, UniProt Q8VGX3
T16 sequence (whole entry): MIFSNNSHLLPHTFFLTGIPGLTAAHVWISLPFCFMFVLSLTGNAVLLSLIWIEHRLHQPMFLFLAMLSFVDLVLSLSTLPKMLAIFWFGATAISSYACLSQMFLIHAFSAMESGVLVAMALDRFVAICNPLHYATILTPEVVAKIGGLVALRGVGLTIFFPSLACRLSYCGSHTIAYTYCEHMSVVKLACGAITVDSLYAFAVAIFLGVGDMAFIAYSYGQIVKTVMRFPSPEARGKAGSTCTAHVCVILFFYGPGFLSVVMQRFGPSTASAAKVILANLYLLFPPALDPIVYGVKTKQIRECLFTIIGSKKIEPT
Outline: as §1

[17] = target: T17, UniProt Q8VGX5
T17 sequence (whole entry): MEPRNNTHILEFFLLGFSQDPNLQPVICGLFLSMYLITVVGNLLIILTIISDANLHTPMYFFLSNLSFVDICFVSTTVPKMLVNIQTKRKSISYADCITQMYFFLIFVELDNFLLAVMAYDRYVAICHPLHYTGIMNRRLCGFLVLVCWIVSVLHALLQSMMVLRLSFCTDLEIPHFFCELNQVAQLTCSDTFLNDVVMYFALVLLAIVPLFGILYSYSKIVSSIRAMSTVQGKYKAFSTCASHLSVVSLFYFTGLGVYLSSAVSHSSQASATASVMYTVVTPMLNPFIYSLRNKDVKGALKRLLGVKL
Outline: as §1
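Further: active if original authors judged signal statistically different from baseline.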

SMILES | odorant receptor agonist call [1] | odorant receptor agonist call [2] | odorant receptor agonist call [3] | odorant receptor agonist call [4] | odorant receptor agonist call [5] | odorant receptor agonist call [6] | odorant receptor agonist call [7] | odorant receptor agonist call [8] | odorant receptor agonist call [9] | odorant receptor agonist call [10] | odorant receptor agonist call [11] | odorant receptor agonist call [12] | odorant receptor agonist call [13] | odorant receptor agonist call [14] | odorant receptor agonist call [15] | odorant receptor agonist call [16] | odorant receptor agonist call [17]
CC(=O)OCC=C(C)C | active | inactive | inactive | inactive | inactive | active | inactive | inactive | inactive | inactive | inactive | inactive | inactive | inactive | inactive | inactive | active
C=C(C)C1CC=C(C)CC1 (configuration not stated) | inactive |  |  |  | inactive |  | inactive |  |  |  |  |  | inactive |  | inactive | active | inactive
C=C(C)C1CCC(C)C(=O)C1 (configuration not stated) | active | inactive | inactive | inactive | inactive | active | active | inactive | inactive | inactive | active | inactive | inactive | inactive | inactive | inactive | active
COc1ccccc1 | inactive |  |  |  | inactive |  | inactive |  |  |  |  |  | inactive |  | inactive | inactive | inactive
C=CCOC(=O)CCCCCC | inactive | inactive | inactive | inactive | inactive | inactive | inactive | inactive | inactive | inactive | inactive | inactive | inactive | inactive | inactive | inactive | inactive
CCCCCCCCOC=O | inactive |  |  |  | inactive |  | inactive |  |  |  |  |  | inactive |  | inactive | inactive | inactive

From the M2OR odorant receptor database
